Laboratory results published in ChEMBL document CHEMBL1127791, “Design, synthesis, and biological evaluation of cosalane, a novel anti-HIV agent which inhibits multiple features of virus reproduction” (J Med Chem, 1994).

Legend:
B(EBV+) = assay: Effective concentration required for antiviral activity against B(EBV+) cell line of AA5 cells of Human by XTT assay; format: functional, cell-based
In short: (§1)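 Human T, B or macrophage-type cell lines were infected with HIV-1 RF in complete RPMI medium with serially diluted drug and cultured 6 days at 37 °C. Inhibition was read by XTT in cytopathically infected cells, or by supernatant RT activity or p24 ELISA in noncytopathically infected cells. EC₅₀ was calculated.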

CEM-SS [1] = assay: Effective concentration required for antiviral activity against HIV strain IIIB in CEM-SS cells by XTT assay; format: functional, cell-based; conditions: Homo sapiens
In short: (§2)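 CEM-SS cells, 5000/well in RPMI 1640 with 5% FBS, 2 mM L-glutamine and gentamycin, were infected with each HIV strain at MOI 0.01 with serially diluted drug. They were incubated 6 days at 37 °C in 5% CO₂. Viability was read by XTT, and EC₅₀ for protection from virus-induced killing was calculated.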

CEM-SS [2] = assay: Effective concentration required for antiviral activity against T cell line of CEM-SS cells of Human by XTT assay; format: functional, cell-based; in short: as §1
BxT = assay: Effective concentration required for antiviral activity against BxT cell line of 174xCEM cells of Human by XTT assay; format: functional, cell-based; in short: as §1
[3] = tested on: Human immunodeficiency virus; assay: Effective concentration required for antiviral activity against HIV strain G by XTT assay; format: functional, organism-based; conditions: Human immunodeficiency virus 1; in short: as §2
[4] = tested on: Human immunodeficiency virus; assay: Effective concentration required for antiviral activity against HIV strain LAV by XTT assay; format: functional, organism-based; conditions: Human immunodeficiency virus 1; in short: as §2
[5] = tested on: Human immunodeficiency virus; assay: Effective concentration required for antiviral activity against HIV strain MCK by XTT assay; format: functional, organism-based; conditions: Human immunodeficiency virus 1; in short: as §2
[6] = tested on: Human immunodeficiency virus; assay: Effective concentration required for antiviral activity against HIV strain MN by XTT assay; format: functional, organism-based; conditions: Human immunodeficiency virus 1; in short: as §2
[7] = tested on: Human immunodeficiency virus; assay: Effective concentration required for antiviral activity against HIV strain PM16 by XTT assay; format: functional, organism-based; conditions: Human immunodeficiency virus 1; in short: as §2
[8] = tested on: Human immunodeficiency virus; assay: Effective concentration required for antiviral activity against HIV strain RF by XTT assay; format: functional, organism-based; conditions: Human immunodeficiency virus 1; in short: as §2
[9] = tested on: Human immunodeficiency virus; assay: Effective concentration required for antiviral activity against HIV strain SKI by XTT assay; format: functional, organism-based; conditions: Human immunodeficiency virus 1; in short: as §2
[10] = tested on: Human immunodeficiency virus; assay: Effective concentration required for antiviral activity against HIV strain VIHU (nonsyncytia inducing) by XTT assay; format: functional, organism-based; conditions: Human immunodeficiency virus 1
[11] = tested on: Human immunodeficiency virus; assay: Effective concentration required for antiviral activity against HIV strain WEJO (syncytia inducing) by XTT assay; format: functional, organism-based; conditions: Human immunodeficiency virus 1
[12] = tested on: Human immunodeficiency virus; assay: Effective concentration required for antiviral activity against HIV strain WOME (syncytia inducing) by XTT assay; format: functional, organism-based; conditions: Human immunodeficiency virus 1
[13] = tested on: Human immunodeficiency virus 2; assay: Effective concentration required for antiviral activity against HIV strain MS (HIV-2) by XTT assay; format: functional, organism-based; in short: as §2
[14] = tested on: Human immunodeficiency virus; assay: Effective concentration required for antiviral activity against HIV strain 205 by XTT assay; format: functional, organism-based; conditions: Human immunodeficiency virus 1; in short: as §2
[15] = tested on: Human immunodeficiency virus; assay: Effective concentration required for antiviral activity against HIV strain 214 by XTT assay; format: functional, organism-based; conditions: Human immunodeficiency virus 1; in short: as §2
[16] = tested on: Human immunodeficiency virus; assay: Effective concentration required for antiviral activity against HIV strain A17 (pyridinone-resistant strain) by XTT assay; format: functional, organism-based; conditions: Human immunodeficiency virus 1; in short: as §2
[17] = tested on: Human immunodeficiency virus; assay: Effective concentration required for antiviral activity against HIV strain BAKI (syncytia inducing) by XTT assay; format: functional, organism-based; conditions: Human immunodeficiency virus 1
[18] = tested on: Human immunodeficiency virus; assay: Effective concentration required for antiviral activity against HIV strain G9106 (AZT-resistant strain) by XTT assay; format: functional, organism-based; conditions: Human immunodeficiency virus 1; in short: as §2
MT4 = assay: Effective concentration required for antiviral activity against T (HTLV-1+)cell line of MT-4 cells of Human by XTT assay; format: functional, cell-based; in short: as §1
MT2 = assay: Effective concentration required for antiviral activity against HIV strain IIIB in MT-2 cells by XTT assay; format: functional, cell-based; conditions: Homo sapiens
In short: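 HIV-1 IIIB was tested in MT-2 cells in a microtiter XTT cytopathicity assay. Serially diluted drug was added to cells infected at MOI 0.01 and incubated 6 days at 37 °C in 5% CO₂. EC₅₀ for cellular protection was calculated from XTT viability.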

PBL = assay: Effective concentration required for antiviral activity against lymphocyte cell line of PBL cells of Human by […]; format: functional, cell-based
In short: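 PHA-stimulated fresh human PBLs were infected with clinical HIV-1 isolate WEJO in the presence of drug. Culture supernatants were assayed for RT and/or p24 by antigen-capture ELISA to give EC₅₀.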

U-937 = assay: Effective concentration required for antiviral activity against Macrophage cell line of U937 cells of Human by XTT assay; format: functional, cell-based; in short: as §1
[19] = tested on: Human immunodeficiency virus; assay: Effective concentration required for antiviral activity against HIV strain TP1 by XTT assay; format: functional, organism-based; conditions: Human immunodeficiency virus 1; in short: as §2
M = assay: Effective concentration required for antiviral activity against M cell line of macrophage cells of Human by p24 ELISA

Compound | EC50 (B(EBV+)) | EC50 (CEM-SS [1]) | EC50 (CEM-SS [2]) | EC50 (BxT) | EC50 [3] | EC50 [4] | EC50 [5] | EC50 [6] | EC50 [7] | EC50 [9] | EC50 [10] | EC50 [11] | EC50 [12] | EC50 [13] | EC50 [14] | EC50 [15] | EC50 [16] | EC50 [17] | EC50 [18] | EC50 (MT4) | further results
CC(C)CCCC(C)[C@H]1CC[C@H]2[C@@H]3CCC4C[C@@H](CCC=C(c5cc(Cl)c(O)c(C(=O)O)c5)c5cc(Cl)c(O)c(C(=O)O)c5)CC[C@]4(C)[C@H]3CC[C@]12C (stereo partly specified) | 6.6 µM | 6.8 µM | 5.1 µM | 6.1 µM | 2.2 µM | 14.4 µM | 2.1 µM | 8.8 µM | 6.6 µM | 20.6 µM | 80.2 µM | 44.8 µM | 69.9 µM | 22.5 µM | 6.7 µM | 7.1 µM | 4.3 µM | 48.1 µM | 6.6 µM | 20 µM | EC50 [8]: 1.7 µM; EC50 (MT2): 3.4 µM; EC50 (PBL): 44.8 µM; EC50 (U-937): 7.4 µM; EC50 [19]: 6.5 µM; EC50 (M): 19.7 µM
Cc1cn([C@H]2C[C@H](N=[N+]=[N-])[C@@H](CO)O2)c(=O)[nH]c1=O [ZIDOVUDINE] | 0.001 µM | 0.004 µM | 0.095 µM | 0.055 µM | 0.002 µM | 0.008 µM | 0.002 µM | 0.004 µM | 0.011 µM | 0.013 µM | 0.02 µM | 0.018 µM | 0.006 µM | 0.002 µM | 0.009 µM | 0.009 µM | 0.002 µM | 0.01 µM | > 0.1 µM | 0.085 µM | EC50 (MT2): 0.003 µM; EC50 (PBL): 0.029 µM; EC50 (U-937): 0.03 µM; EC50 [19]: 0.006 µM; EC50 (M): 0.015 µM
